Calls of active or inactive are those of the source. No cut-off for these calls is given here.
How the values were obtained:
[1] = target: T1, Glucocorticoid receptor (Homo sapiens) (UniProt P04150); settings: CV-1
T1 sequence (whole entry): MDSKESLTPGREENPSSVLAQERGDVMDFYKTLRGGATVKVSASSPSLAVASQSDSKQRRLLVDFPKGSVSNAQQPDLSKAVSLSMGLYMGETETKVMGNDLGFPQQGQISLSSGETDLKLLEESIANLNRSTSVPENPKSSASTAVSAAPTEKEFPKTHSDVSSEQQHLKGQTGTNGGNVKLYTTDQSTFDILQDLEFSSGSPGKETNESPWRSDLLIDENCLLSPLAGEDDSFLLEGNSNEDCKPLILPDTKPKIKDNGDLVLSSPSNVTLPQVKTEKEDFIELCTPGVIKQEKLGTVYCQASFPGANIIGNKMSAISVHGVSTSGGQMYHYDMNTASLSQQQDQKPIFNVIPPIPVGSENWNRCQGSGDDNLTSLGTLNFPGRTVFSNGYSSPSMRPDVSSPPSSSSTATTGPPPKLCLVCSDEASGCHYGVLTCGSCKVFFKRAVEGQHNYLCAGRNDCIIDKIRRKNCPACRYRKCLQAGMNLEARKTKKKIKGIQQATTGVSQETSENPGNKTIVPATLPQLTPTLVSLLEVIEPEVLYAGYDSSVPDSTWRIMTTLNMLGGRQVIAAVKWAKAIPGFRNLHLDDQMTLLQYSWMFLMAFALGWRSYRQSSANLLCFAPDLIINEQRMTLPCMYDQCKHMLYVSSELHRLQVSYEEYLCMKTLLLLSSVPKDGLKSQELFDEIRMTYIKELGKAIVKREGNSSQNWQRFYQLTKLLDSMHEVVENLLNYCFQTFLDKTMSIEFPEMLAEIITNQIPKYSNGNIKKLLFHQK

Mus musculus [2] = assay: Toxicity in Swiss-Webster mouse assessed as decrease in bone formation at 3 mg/kg after 28 days; assay type: organism-based; design: dose 3 mg/kg; settings: in vivo, 672 h
Outline: (§1)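 Male Swiss–Webster mice, three months old, singly housed on standard chow, dosed orally for 28 days (vehicle; 3, 10, 30 mg/kg). Alizarin red 30 mg/kg s.c. at baseline DXA and calcein 15 mg/kg s.c. at final DXA for labeling. Tibial cortical histomorphometry under epifluorescence. Periosteal BFR = double-labeled surface × MAR/periosteal perimeter.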

Mus musculus [3] = assay: Toxicity in Swiss-Webster mouse assessed as decrease in bone formation at 10 mg/kg after 28 days; assay type: organism-based; design: dose 10 mg/kg; settings: in vivo, 672 h
Outline: as §1

Mus musculus [4] = assay: Toxicity in Swiss-Webster mouse assessed as decrease in bone formation at 30 mg/kg after 28 days; assay type: organism-based; design: dose 30 mg/kg; settings: in vivo, 672 h
Outline: as §1

[5] = target: T2, Glucocorticoid receptor (Rattus norvegicus) (UniProt P06536); assay: Activity at endogenous glucocorticoid receptor in rat H42E liver cells assessed as increase in transcriptional activation of phosphoenol pyruvate carboxykinase at 0.01 uM after 24 hrs by RT-PCR; assay type: cell-based
T2 sequence (whole entry): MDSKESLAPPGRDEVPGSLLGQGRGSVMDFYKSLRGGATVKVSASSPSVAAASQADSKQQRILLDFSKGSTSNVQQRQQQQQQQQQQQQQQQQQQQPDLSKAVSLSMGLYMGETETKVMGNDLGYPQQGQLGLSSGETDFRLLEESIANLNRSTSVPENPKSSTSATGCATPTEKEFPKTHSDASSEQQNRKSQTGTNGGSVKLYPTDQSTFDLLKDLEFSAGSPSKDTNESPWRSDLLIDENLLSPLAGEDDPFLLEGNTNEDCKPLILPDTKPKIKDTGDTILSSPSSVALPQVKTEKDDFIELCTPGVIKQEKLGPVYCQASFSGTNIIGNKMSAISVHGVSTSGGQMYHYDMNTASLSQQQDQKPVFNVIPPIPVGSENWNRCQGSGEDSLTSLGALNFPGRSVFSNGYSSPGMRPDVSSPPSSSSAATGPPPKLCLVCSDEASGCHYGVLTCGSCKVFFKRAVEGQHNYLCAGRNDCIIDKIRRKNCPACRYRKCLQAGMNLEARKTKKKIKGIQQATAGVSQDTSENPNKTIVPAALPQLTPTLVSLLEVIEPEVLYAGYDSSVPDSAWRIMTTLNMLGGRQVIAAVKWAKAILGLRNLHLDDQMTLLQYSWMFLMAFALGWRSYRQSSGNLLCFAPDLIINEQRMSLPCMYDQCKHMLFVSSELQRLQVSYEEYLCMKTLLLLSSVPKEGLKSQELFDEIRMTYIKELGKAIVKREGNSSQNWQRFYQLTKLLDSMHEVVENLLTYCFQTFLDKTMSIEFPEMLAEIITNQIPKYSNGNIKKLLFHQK
Outline: (§2)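 H4IIE rat liver cells (endogenous GR) kept in 10% FBS, seeded overnight at 3.5 × 10^5 cells/well, then given vehicle or compound in 10% dextran/charcoal-treated FBS for 24 h. RNA extracted, first-strand cDNA made, real-time PCR run (40 cycles). Target signal divided by 36B4 control gene. Triplicate biological samples and triplicate assays per dose; one-way ANOVA with Dunnett's method.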

[6] = target: T2, Glucocorticoid receptor (Rattus norvegicus); assay: Activity at endogenous glucocorticoid receptor in rat H42E liver cells assessed as increase in transcriptional activation of pyruvate dehydrogenase kinase at 0.1 uM after 24 hrs by RT-PCR; assay type: cell-based
Outline: as §2

Mus musculus [7] = assay: Inhibition of collagen-induced arthritis in DBA/1 mouse at less than 3 mg/kg, po after 15 days; assay type: functional, organism-based; design: dose 3 mg/kg
Outline: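 Female DBA/1 mice, 6–8 weeks old, acclimatized 10 days. Bovine type II collagen (stored at 4 mg/ml in 0.01 M acetic acid) with complete Freund's adjuvant given intradermally at tail base on days 1 and 7. Daily oral gavage days 17–31 (15 days). Limbs scored 0–4 for clinical arthritis signs; 10 mice/group. One-way ANOVA with Fisher's LSD, P < 0.05.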

Mus musculus [8] = assay: Toxicity in Swiss-Webster mouse assessed as increase in body fat at 10 mg/kg after 28 days; assay type: organism-based; design: dose 10 mg/kg; settings: in vivo, 672 h
Outline: (§3)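 Male Swiss–Webster mice, three months old, singly housed, 12-h light cycle, chow ad libitum. Oral treatment for 28 days with vehicle or 3, 10, 30 mg/kg. Percentage body fat measured by DEXA, compared against vehicle controls.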

Mus musculus [9] = assay: Toxicity in Swiss-Webster mouse assessed as increase in body fat at 30 mg/kg after 28 days; assay type: organism-based; design: dose 30 mg/kg; settings: in vivo, 672 h
Outline: as §3

Mus musculus [10] = species: Mus musculus; assay: Toxicity in Swiss-Webster mouse assessed as increase in body fat after 28 days relative to control; assay type: organism-based; settings: in vivo, 672 h
Outline: as §3

Progesterone receptor = target: T3, Progesterone receptor (Homo sapiens, UniProt P06401); assay: Binding affinity to human recombinant progesterone-A receptor expressed in SF9 cells
T3 sequence (P06401 whole entry): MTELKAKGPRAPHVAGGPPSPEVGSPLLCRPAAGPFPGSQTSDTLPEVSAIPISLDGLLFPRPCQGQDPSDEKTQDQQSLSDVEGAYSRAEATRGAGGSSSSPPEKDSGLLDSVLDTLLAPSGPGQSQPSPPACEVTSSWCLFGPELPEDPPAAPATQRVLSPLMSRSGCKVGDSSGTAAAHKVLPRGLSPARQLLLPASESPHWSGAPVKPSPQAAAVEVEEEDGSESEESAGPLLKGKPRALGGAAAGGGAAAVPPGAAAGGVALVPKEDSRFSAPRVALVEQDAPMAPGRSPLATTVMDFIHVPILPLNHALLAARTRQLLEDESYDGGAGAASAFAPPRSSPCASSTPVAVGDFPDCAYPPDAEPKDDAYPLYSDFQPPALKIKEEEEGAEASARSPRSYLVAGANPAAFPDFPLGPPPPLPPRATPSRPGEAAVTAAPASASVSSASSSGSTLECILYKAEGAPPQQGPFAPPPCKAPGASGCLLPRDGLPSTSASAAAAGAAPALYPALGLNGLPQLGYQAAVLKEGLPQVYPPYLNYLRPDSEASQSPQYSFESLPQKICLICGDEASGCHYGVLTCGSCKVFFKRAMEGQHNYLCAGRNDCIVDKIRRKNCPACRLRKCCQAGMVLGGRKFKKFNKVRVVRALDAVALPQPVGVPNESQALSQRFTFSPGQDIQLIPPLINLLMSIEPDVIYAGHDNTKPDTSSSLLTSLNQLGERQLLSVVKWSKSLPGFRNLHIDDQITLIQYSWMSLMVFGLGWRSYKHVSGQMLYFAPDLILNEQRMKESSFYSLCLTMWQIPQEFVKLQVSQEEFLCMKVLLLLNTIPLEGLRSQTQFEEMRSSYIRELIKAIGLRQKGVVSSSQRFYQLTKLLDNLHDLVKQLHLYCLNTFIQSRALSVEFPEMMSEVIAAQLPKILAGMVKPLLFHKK
Outline: (§4)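 Receptor source: extracts of SF-9 insect cells infected with recombinant baculovirus expressing the indicated receptor. Affinity was measured in a labeled-hormone binding assay.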

Androgen receptor = target: T4, Androgen receptor (Homo sapiens, UniProt P10275); assay: Binding affinity to human recombinant androgen receptor expressed in SF9 cells
T4 sequence (P10275 whole entry): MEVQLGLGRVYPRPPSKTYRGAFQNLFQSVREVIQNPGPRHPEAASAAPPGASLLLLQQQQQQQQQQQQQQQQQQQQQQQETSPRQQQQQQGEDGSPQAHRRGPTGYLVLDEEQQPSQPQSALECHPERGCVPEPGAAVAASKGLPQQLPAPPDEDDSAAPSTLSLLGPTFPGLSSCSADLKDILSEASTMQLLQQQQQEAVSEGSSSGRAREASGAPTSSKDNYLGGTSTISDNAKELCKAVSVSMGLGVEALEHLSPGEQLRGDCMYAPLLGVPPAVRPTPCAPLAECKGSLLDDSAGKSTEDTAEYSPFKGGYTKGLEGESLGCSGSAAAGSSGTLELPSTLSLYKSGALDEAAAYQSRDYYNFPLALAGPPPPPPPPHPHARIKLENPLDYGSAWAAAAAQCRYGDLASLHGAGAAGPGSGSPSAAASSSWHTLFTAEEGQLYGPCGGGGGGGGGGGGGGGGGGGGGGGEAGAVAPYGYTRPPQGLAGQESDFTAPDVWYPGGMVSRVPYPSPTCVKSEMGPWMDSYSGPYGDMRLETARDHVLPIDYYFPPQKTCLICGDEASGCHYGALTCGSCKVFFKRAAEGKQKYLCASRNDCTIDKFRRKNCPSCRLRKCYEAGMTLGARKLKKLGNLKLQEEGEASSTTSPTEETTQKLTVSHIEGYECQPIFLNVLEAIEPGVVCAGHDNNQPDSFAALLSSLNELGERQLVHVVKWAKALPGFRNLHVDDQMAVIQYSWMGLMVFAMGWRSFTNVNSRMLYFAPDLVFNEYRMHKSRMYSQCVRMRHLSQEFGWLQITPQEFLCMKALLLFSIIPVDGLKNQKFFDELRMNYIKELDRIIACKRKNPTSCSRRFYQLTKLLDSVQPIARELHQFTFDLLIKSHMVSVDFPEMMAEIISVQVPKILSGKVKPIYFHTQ
Outline: as §4

ED50 [1] [nM] | Activity [5] | Activity [6] | Ki (Progesterone receptor) [nM] | Ki (Androgen receptor) [nM] | Compound | Activity (Mus musculus [2]) | Activity (Mus musculus [3]) | Activity (Mus musculus [4]) | Activity (Mus musculus [7]) | Activity (Mus musculus [8]) | Activity (Mus musculus [9]) | Activity (Mus musculus [10])
0.1 |  |  |  |  | C[C@@H]1C[C@H]2[C@@H]3CCC4=CC(=O)C=C[C@]4(C)[C@@]3(F)[C@@H](O)C[C@]2(C)[C@@]1(O)C(=O)CO |  |  |  |  |  |  | 
4 | Active | Active |  |  | C[C@]12C=CC(=O)C=C1CC[C@@H]1[C@@H]2[C@@H](O)C[C@@]2(C)[C@H]1CC[C@]2(O)C(=O)CO [PREDNISOLONE] | Toxic | Toxic | Toxic | Active | Toxic | Toxic | 
 |  |  | 866 | 910 | COc1c(O)ccc2c1-c1ccc3c(c1/C(=C/c1cccc(C)c1F)O2)C(C)=CC(C)(C)N3 |  |  | Toxic | Active |  |  | Toxic

Reference: ChEMBL document CHEMBL1147082 (Proc Natl Acad Sci U S A, 2007)
